Measured values reported in ChEMBL document CHEMBL1781992, “A novel monocarbonyl analogue of curcumin, (1E,4E)-1,5-bis(2,3-dimethoxyphenyl)penta-1,4-dien-3-one, induced cancer cell H460 apoptosis via activation of endoplasmic reticulum stress signaling pathway” (J Med Chem, 2011).
Active and inactive are the calls of the source. The rule behind the calls is not given here.

Legend:
NCI-H460 [1] = experiment: Induction of apoptosis in human NCI-H460 cells assessed as viable cells at 20 uM after 6 hrs by annexinV-propidium iodide staining based flow cytometric analysis relative to control; assay type: functional; conditions: NCI-H460, 6 h, read-out: Activity
Method in brief: (§1)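 H460 cells plated for 6 h, then treated with 5, 10 or 20 μM. Cells washed, trypsin-EDTA detached and resuspended in PBS, then stained with annexin V and propidium iodide plus RNase and 0.1% Triton X-100 for 30 min at 37 °C before flow cytometry. Figure legend gives 6 h incubation.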

NCI-H460 [2] = experiment: Induction of apoptosis in human NCI-H460 cells assessed as morphological changes at 5 to 20 uM after 24 hrs by light microscopic analysis; assay type: functional, cell-based
Method in brief: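 H460 cells treated at 5, 10 or 20 μM for 24 h; morphology imaged by light microscope at 20× magnification.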

NCI-H460 [3] = experiment: Induction of apoptosis in human NCI-H460 cells assessed as late apoptotic cells at 10 uM after 6 hrs by annexinV-propidium iodide staining based flow cytometric analysis relative to control; assay type: functional; method in brief: as §1
NCI-H460 [4] = experiment: Induction of CHOP mRNA expression in human NCI-H460 cells after 6 hrs by real time quantitative PCR analysis; assay type: functional, cell-based
Method in brief: (§2)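 H460 cells exposed to a concentration range for 6 or 12 h. CHOP mRNA measured by RT-PCR/qPCR and normalized to β-actin.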

NCI-H460 [5] = experiment: Induction of apoptosis in human NCI-H460 cells assessed as viable cells at 5 uM after 6 hrs by annexinV-propidium iodide staining based flow cytometric analysis relative to control; assay type: functional; conditions: NCI-H460, 6 h, read-out: Activity; method in brief: as §1
Mus musculus [6] = experiment: Toxicity in ICR mouse assessed as organ weight change at 400 to 800 mg/kg; assay type: organism-based; design: dose 400-800 mg/kg; conditions: in vivo
NCI-H460 [7] = experiment: Induction of apoptosis in human NCI-H460 cells assessed as non-viable necrotic cells at 20 uM after 6 hrs by annexinV-propidium iodide staining based flow cytometric analysis relative to control; assay type: functional; method in brief: as §1
[8] = molecular target: Transcription factor Jun (Homo sapiens) (UniProt P05412); experiment: Induction of c-Jun phosphorylation in human NCI-H460 cells at 20 uM after 3 hrs by Western blot analysis; assay type: cell-based
Method in brief: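 H460 cells cultured in RPMI 1640 with 5% heat-inactivated FBS at 37 C, 10% CO2; exposed to 20 μM for a time course. Lysed at 0 C in Tris-HCl pH 7.4 buffer with NP40, SDS, and protease/phosphatase inhibitors. Phospho-c-Jun detected by Western blot with chemiluminescence, actin as loading control; band density quantified.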

NCI-H460 [9] = experiment: Induction of apoptosis in human NCI-H460 cells assessed as non-viable necrotic cells at 10 uM after 6 hrs by annexinV-propidium iodide staining based flow cytometric analysis relative to control; assay type: functional; method in brief: as §1
NCI-H460 [10] = experiment: Cytotoxicity against human NCI-H460 cells assessed as cell viability at 20 uM after 24 hrs by CellTiter-Glo analysis; assay type: functional; conditions: NCI-H460, 24 h, read-out: Activity
Method in brief: (§3)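 H460 cells (5 × 10^3/well) seeded overnight, then given fresh medium containing compound from DMSO stock (final 5, 10, 20 μM; 2.5–30 μM in the figure) for 24 h. Viability measured with CellTiter-Glo and expressed as percent of vehicle-treated cells; Student's t test.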

NCI-H460 [11] = experiment: Induction of apoptosis in human NCI-H460 cells assessed as activation of caspase 9 activation at 20 uM after 24 hrs by Western blot analysis; assay type: functional, cell-based
NCI-H460 [12] = experiment: Induction of apoptosis in human NCI-H460 cells assessed as viable cells at 10 uM after 6 hrs by annexinV-propidium iodide staining based flow cytometric analysis relative to control; assay type: functional; conditions: NCI-H460, 6 h, read-out: Activity; method in brief: as §1
NCI-H460 [13] = experiment: Induction of apoptosis in human NCI-H460 cells assessed as non-viable necrotic cells at 5 uM after 6 hrs by annexinV-propidium iodide staining based flow cytometric analysis relative to control; assay type: functional; method in brief: as §1
NCI-H460 [14] = experiment: Induction of apoptosis in human NCI-H460 cells assessed as early apoptotic cells at 10 uM after 6 hrs by annexinV-propidium iodide staining based flow cytometric analysis relative to control; assay type: functional; method in brief: as §1
NCI-H460 [15] = experiment: Induction of ATF-4 protein level in human NCI-H460 cells at 20 uM after 6 hrs by Western blot analysis
NCI-H460 [16] = experiment: Induction of apoptosis in human NCI-H460 cells at 20 uM after 6 hrs by flow cytometric analysis; assay type: functional; method in brief: as §1
NCI-H460 [17] = experiment: Induction of apoptosis in human NCI-H460 cells assessed as late apoptotic cells at 20 uM after 6 hrs by annexinV-propidium iodide staining based flow cytometric analysis relative to control; assay type: functional; method in brief: as §1
NCI-H460 [18] = experiment: Antitumor activity against human NCI-H460 cells xenografted in ip dosed nude Balb/cA mouse assessed as decrease in tumor volume administered qd for 20 days; assay type: functional, organism-based
Method in brief: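 BALB/cA nu/nu female athymic mice bearing sc right-flank xenografts (3 × 10^6 H460 cells in PBS); once-daily ip dosing began on day 10, when tumors reached 100–300 mm3. Water-soluble liposome preparation in PBS at 10 or 50 mg/kg; controls received liposome vehicle in PBS. Volume = lw²/2; T/C read on day 22. Seven mice per group, mean ± SD; Student's t test.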

[19] = molecular target: Transcription factor Jun (Homo sapiens) (UniProt P05412); experiment: Induction of c-Jun phosphorylation in human NCI-H460 cells at 20 uM by Western blot analysis; assay type: cell-based; conditions: TDE = time-dependent effect
Method in brief: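 H460 cells in RPMI 1640 with 5% FBS, treated at 20 μM for 12 h. Lysates in Tris-HCl pH 7.4, NP40, SDS buffer with protease/phosphatase inhibitors. p-c-Jun examined by Western blot with HRP secondary and chemiluminescence, actin as equal-loading control.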

NCI-H460 [20] = experiment: Induction of apoptosis in human NCI-H460 cells assessed as activation of caspase 3 activity at 20 uM after 24 hrs by Western blot analysis; assay type: functional, cell-based
NCI-H460 [21] = experiment: Cytotoxicity against human NCI-H460 cells assessed as reduction of cell viability at 5 to 20 uM after 24 hrs by CellTiter-Glo analysis; assay type: functional, cell-based; method in brief: as §3
NCI-H460 [22] = experiment: Induction of apoptosis in human NCI-H460 cells at 5 to 30 uM after 24 hrs by flow cytometric analysis; assay type: functional, cell-based
NCI-H460 [23] = experiment: Induction of XBP-1 mRNA expression in human NCI-H460 cells after 3 hrs by real time quantitative PCR analysis
NCI-H460 [24] = experiment: Decrease in CHOP protein expression in human NCI-H460 cells transfected with lentivirus carrying CHOP siRNA at 10 uM after 6 hrs by Western blot analysis
NCI-H460 [25] = experiment: Cytotoxicity against human NCI-H460 cells assessed as reduction of cell viability at 5 to 30 uM after 24 hrs by CellTiter-Glo analysis; assay type: functional, cell-based; method in brief: as §3
Mus musculus [26] = experiment: Toxicity in ICR mouse assessed as body weight change at 400 to 800 mg/kg; assay type: organism-based; design: dose 400-800 mg/kg; conditions: in vivo
NCI-H460 [27] = experiment: Induction of apoptosis in human NCI-H460 cells assessed as early apoptotic cells at 5 uM after 6 hrs by annexinV-propidium iodide staining based flow cytometric analysis relative to control; assay type: functional; method in brief: as §1
NCI-H460 [28] = experiment: Induction of CHOP mRNA expression in human NCI-H460 cells after 12 hrs by real time quantitative PCR analysis; assay type: functional, cell-based; method in brief: as §2

Transcription factor Jun (Homo sapiens), sequence (P05412 whole entry): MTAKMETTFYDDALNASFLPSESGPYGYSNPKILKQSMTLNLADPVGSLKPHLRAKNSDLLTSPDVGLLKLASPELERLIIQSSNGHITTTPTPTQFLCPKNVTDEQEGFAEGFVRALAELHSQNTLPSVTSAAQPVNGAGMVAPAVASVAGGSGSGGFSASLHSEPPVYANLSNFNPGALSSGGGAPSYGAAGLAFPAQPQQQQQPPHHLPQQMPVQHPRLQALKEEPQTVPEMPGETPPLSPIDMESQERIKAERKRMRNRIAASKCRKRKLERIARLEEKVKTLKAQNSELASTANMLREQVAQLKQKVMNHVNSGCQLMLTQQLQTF

SMILES: COc1cccc(/C=C/C(=O)/C=C/c2cccc(OC)c2OC)c1OC
- viability at 20 µM (NCI-H460 [1]): 57.3%
- Activity (NCI-H460 [2]): Active
- Activity (NCI-H460 [3]): 3.3%
- Activity (NCI-H460 [4]): Dose-dependent effect
- viability at 5 µM (NCI-H460 [5]): 89.4%
- Activity (Mus musculus [6]): Non-toxic
- Activity (NCI-H460 [7]): 1.48%
- Activity [8]: Active
- Activity (NCI-H460 [9]): 1.49%
- viability at 20 µM (NCI-H460 [10]): 16%
- Activity (NCI-H460 [11]): Active
- viability at 10 µM (NCI-H460 [12]): 72.5%
- Activity (NCI-H460 [13]): 0.55%
- Activity (NCI-H460 [14]): 22.74%
- Activity (NCI-H460 [15]): Active
- Activity (NCI-H460 [16]): 29.63%
- Activity (NCI-H460 [17]): 11.56%
- Activity (NCI-H460 [18]): Dose-dependent effect
- Activity [19]: tde
- Activity (NCI-H460 [20]): Active
- Activity (NCI-H460 [21]): Active
- Activity (NCI-H460 [22]): Active
- Activity (NCI-H460 [23]): Dose-dependent effect
- Activity (NCI-H460 [24]): inactive
- Activity (NCI-H460 [25]): Active
- Activity (Mus musculus [26]): Non-toxic
- Activity (NCI-H460 [27]): 7.44%
- Activity (NCI-H460 [28]): Dose-dependent effect
